According to the M2OR odorant receptor database:
Where a chain is given by its changes, count along the chain named.

Target: T1, OR9A4 (Homo sapiens) (UniProt Q8NGU2)
T1 sequence (whole entry): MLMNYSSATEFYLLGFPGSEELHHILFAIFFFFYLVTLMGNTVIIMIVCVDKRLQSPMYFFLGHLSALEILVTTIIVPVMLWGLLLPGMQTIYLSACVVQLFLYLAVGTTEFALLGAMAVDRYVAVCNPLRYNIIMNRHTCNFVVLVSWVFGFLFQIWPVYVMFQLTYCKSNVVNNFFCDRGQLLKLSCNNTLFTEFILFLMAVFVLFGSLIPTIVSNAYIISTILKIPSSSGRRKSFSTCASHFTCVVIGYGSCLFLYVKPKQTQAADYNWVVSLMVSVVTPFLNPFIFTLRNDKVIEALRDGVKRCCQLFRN
Conditions: stereoisomer not certain
In short: (§1)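 Transient luciferase assays in mammalian cell lines were common, though methods varied by source. The values come from published papers and their supplementary material, with extra details from the original authors when needed. Responsive refers to a measured signal the original authors judged statistically different from baseline, and non-responsive (inactive) to the remainder.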
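Note: active if original authors judged signal statistically different from baseline.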

Odorant receptor agonist call, inactive:
CC1=NC(C)C(C)S1 (stereo not given), CCC(S)C(C)CO (stereo not given), CC1=C(O)C(=O)C(C)O1 (stereo not given), CCCC(S)CCOC(C)=O (stereo not given), Cc1cnc(C)c(C)n1, CC(=O)c1c(C)c([N+](=O)[O-])c(C(C)(C)C)c([N+](=O)[O-])c1C, CC1CCCCCCCCCCCCC(=O)C1 (stereo not given), CCC1OC(C)=C(O)C1=O (stereo not given), CC(CO)CS (stereo not given), CCCCCC(=O)C(C)C(C)=O (stereo not given), CC1=C(O)C(=O)OC1C (stereo not given), CCC1OC(=O)C(O)=C1C (stereo not given), CCCCCCC=CCCC=O, CCCCC(S)C(C)CO (stereo not given), CCCCCC(S)C(C)CO (stereo not given)

Target: T2, OR9G1 (Homo sapiens) (UniProt Q8NH87)
T2 sequence (whole entry): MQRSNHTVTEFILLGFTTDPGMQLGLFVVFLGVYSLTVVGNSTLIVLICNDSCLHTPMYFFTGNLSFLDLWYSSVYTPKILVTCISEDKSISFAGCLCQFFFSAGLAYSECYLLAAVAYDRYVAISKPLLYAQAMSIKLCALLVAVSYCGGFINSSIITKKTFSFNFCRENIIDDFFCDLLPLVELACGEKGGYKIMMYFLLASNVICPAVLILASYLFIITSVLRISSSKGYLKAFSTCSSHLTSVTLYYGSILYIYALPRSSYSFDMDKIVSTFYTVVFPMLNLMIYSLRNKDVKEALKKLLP
Conditions: stereoisomer not certain
In short: as §1

Odorant receptor agonist call, inactive:
CC1=NC(C)C(C)S1 (stereo not given), CCC(S)C(C)CO (stereo not given), CC1=C(O)C(=O)C(C)O1 (stereo not given), CCCC(S)CCOC(C)=O (stereo not given), Cc1cnc(C)c(C)n1, CC(=O)c1c(C)c([N+](=O)[O-])c(C(C)(C)C)c([N+](=O)[O-])c1C, CC1CCCCCCCCCCCCC(=O)C1 (stereo not given), CCC1OC(C)=C(O)C1=O (stereo not given), CC(CO)CS (stereo not given), CCCCCC(=O)C(C)C(C)=O (stereo not given), CC1=C(O)C(=O)OC1C (stereo not given), CCC1OC(=O)C(O)=C1C (stereo not given), CCCCCCC=CCCC=O, CCCCC(S)C(C)CO (stereo not given), CCCCCC(S)C(C)CO (stereo not given)

Target: T3, OR9G4 (Homo sapiens) (UniProt Q8NGQ1)
T3 sequence (whole entry): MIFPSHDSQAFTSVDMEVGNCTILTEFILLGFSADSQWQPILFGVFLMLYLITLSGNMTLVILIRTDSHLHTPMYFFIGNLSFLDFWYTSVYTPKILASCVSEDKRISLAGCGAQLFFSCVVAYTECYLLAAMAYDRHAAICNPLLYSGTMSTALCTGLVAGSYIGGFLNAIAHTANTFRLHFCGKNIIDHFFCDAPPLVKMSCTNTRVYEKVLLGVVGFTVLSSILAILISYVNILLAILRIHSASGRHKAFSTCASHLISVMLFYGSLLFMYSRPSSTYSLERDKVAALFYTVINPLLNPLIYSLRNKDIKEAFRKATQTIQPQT
Conditions: stereoisomer not certain
In short: as §1

Odorant receptor agonist call, inactive:
CC1=NC(C)C(C)S1 (stereo not given), CCC(S)C(C)CO (stereo not given), CC1=C(O)C(=O)C(C)O1 (stereo not given), CCCC(S)CCOC(C)=O (stereo not given), Cc1cnc(C)c(C)n1, CC(=O)c1c(C)c([N+](=O)[O-])c(C(C)(C)C)c([N+](=O)[O-])c1C, CC1CCCCCCCCCCCCC(=O)C1 (stereo not given), CCC1OC(C)=C(O)C1=O (stereo not given), CC(CO)CS (stereo not given), CCCCCC(=O)C(C)C(C)=O (stereo not given), CC1=C(O)C(=O)OC1C (stereo not given), CCC1OC(=O)C(O)=C1C (stereo not given), CCCCCCC=CCCC=O, CCCCC(S)C(C)CO (stereo not given), CCCCCC(S)C(C)CO (stereo not given)

System: T4, OR9G4 H6Y N206D V222A
T4 sequence (whole entry): T3 sequence (whole entry) with H6Y, N206D, V222A
Conditions: stereoisomer not certain
In short: as §1

Odorant receptor agonist call, inactive:
CC1=NC(C)C(C)S1 (stereo not given), CC1=C(O)C(=O)C(C)O1 (stereo not given), CCCC(S)CCOC(C)=O (stereo not given), Cc1cnc(C)c(C)n1, CCC1OC(C)=C(O)C1=O (stereo not given), CC1=C(O)C(=O)OC1C (stereo not given), CCC1OC(=O)C(O)=C1C (stereo not given), CCCCCCC=CCCC=O

System: T5, OR9G4 N206D V222A
T5 sequence (whole entry): T3 sequence (whole entry) with N206D, V222A
Conditions: stereoisomer not certain
In short: as §1

Odorant receptor agonist call, inactive:
CC1=NC(C)C(C)S1 (stereo not given), CC1=C(O)C(=O)C(C)O1 (stereo not given), CCCC(S)CCOC(C)=O (stereo not given), Cc1cnc(C)c(C)n1, CCC1OC(C)=C(O)C1=O (stereo not given), CC1=C(O)C(=O)OC1C (stereo not given), CCC1OC(=O)C(O)=C1C (stereo not given), CCCCCCC=CCCC=O

Target: T6, OR9G9 (Homo sapiens) (UniProt P0C7N8)
T6 sequence (whole entry): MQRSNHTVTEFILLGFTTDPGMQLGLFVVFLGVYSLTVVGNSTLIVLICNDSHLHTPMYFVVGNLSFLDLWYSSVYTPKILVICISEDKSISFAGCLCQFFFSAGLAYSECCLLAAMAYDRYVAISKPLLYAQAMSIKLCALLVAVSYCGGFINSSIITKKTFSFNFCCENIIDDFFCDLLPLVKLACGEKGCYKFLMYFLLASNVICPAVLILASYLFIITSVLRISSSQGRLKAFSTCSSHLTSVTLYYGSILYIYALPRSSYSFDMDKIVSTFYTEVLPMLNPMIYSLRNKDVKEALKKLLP
Conditions: stereoisomer not certain
In short: as §1

Odorant receptor agonist call, inactive:
CCC(S)C(C)CO (stereo not given), CC(=O)c1c(C)c([N+](=O)[O-])c(C(C)(C)C)c([N+](=O)[O-])c1C, CC1CCCCCCCCCCCCC(=O)C1 (stereo not given), CC(CO)CS (stereo not given), CCCCCC(=O)C(C)C(C)=O (stereo not given), CCCCCCC=CCCC=O, CCCCC(S)C(C)CO (stereo not given), CCCCCC(S)C(C)CO (stereo not given)

System: T7, OR9G9
T7 sequence (whole entry): T6 sequence (whole entry) with C193G
Conditions: stereoisomer not certain
In short: as §1

Odorant receptor agonist call, inactive:
CC1=NC(C)C(C)S1 (stereo not given), CC1=C(O)C(=O)C(C)O1 (stereo not given), CCCC(S)CCOC(C)=O (stereo not given), Cc1cnc(C)c(C)n1, CCC1OC(C)=C(O)C1=O (stereo not given), CC1=C(O)C(=O)OC1C (stereo not given), CCC1OC(=O)C(O)=C1C (stereo not given)

Target: T8, OR9I1 (Homo sapiens) (UniProt Q8NGQ6)
T8 sequence (whole entry): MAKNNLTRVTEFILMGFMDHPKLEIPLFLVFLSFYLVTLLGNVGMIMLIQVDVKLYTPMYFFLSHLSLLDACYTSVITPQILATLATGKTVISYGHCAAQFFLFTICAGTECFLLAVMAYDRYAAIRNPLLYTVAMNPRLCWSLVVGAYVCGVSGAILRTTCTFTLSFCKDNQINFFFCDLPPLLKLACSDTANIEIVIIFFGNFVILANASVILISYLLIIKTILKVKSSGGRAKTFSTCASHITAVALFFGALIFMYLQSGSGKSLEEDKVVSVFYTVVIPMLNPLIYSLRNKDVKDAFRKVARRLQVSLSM
Conditions: stereoisomer not certain
In short: as §1

Odorant receptor agonist call, inactive:
CC1=NC(C)C(C)S1 (stereo not given), CCC(S)C(C)CO (stereo not given), CC1=C(O)C(=O)C(C)O1 (stereo not given), CCCC(S)CCOC(C)=O (stereo not given), Cc1cnc(C)c(C)n1, CC(=O)c1c(C)c([N+](=O)[O-])c(C(C)(C)C)c([N+](=O)[O-])c1C, CC1CCCCCCCCCCCCC(=O)C1 (stereo not given), CCC1OC(C)=C(O)C1=O (stereo not given), CC(CO)CS (stereo not given), CCCCCC(=O)C(C)C(C)=O (stereo not given), CC1=C(O)C(=O)OC1C (stereo not given), CCC1OC(=O)C(O)=C1C (stereo not given), CCCCCCC=CCCC=O, CCCCC(S)C(C)CO (stereo not given), CCCCCC(S)C(C)CO (stereo not given)

Target: T9, OR9K2 (Homo sapiens) (UniProt Q8NGE7)
T9 sequence (whole entry): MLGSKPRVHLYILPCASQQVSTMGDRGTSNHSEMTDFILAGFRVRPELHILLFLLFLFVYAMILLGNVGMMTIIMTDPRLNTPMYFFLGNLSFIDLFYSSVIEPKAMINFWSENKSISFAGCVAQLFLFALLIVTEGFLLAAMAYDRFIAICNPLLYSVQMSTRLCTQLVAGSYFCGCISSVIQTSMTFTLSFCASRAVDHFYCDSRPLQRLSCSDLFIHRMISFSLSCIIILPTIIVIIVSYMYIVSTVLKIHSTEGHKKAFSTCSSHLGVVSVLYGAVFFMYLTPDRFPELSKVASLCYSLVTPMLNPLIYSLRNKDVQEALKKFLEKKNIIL
Conditions: stereoisomer not certain
In short: as §1

Odorant receptor agonist call, inactive:
CC1=NC(C)C(C)S1 (stereo not given), CCC(S)C(C)CO (stereo not given), CC1=C(O)C(=O)C(C)O1 (stereo not given), CCCC(S)CCOC(C)=O (stereo not given), Cc1cnc(C)c(C)n1, CC(=O)c1c(C)c([N+](=O)[O-])c(C(C)(C)C)c([N+](=O)[O-])c1C, CC1CCCCCCCCCCCCC(=O)C1 (stereo not given), CCC1OC(C)=C(O)C1=O (stereo not given), CC(CO)CS (stereo not given), CCCCCC(=O)C(C)C(C)=O (stereo not given), CC1=C(O)C(=O)OC1C (stereo not given), CCC1OC(=O)C(O)=C1C (stereo not given), CCCCC(S)C(C)CO (stereo not given), CCCCCC(S)C(C)CO (stereo not given)
